Experimental data: ChEMBL document CHEMBL6115033, “Discovery of a Pyrazolopyridinone-Based MYC Inhibitor That Selectively Engages Intracellular c-MYC and Disrupts MYC-MAX Heterodimerization” (J Med Chem, 2025)
The source made the active and inactive calls. The calls are words filed in the database; no cut-off is given here.

What was measured:
[1] = tested on: MCF7; assay: Antiproliferative activity against human MCF7 cells assessed as cell viability incubated for 96 hrs by MTT assay; type: functional, cell-based; conditions: MCF7, 96 h
Outline: (§1)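 Adherent cells (2000/well) attached overnight, then exposed to compounds at 0.14–100 µM for 96 h in DMEM with 10% FBS. MTT at 0.5 mg/mL for 4 h in the dark, formazan dissolved in DMSO, absorbance at 570 nm. Compounds were freshly prepared in DMSO, with DMSO below 1%.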

[2] = tested on: MDA-MB-231; assay: Antiproliferative activity against human MDA-MB-231 cells assessed as cell viability incubated for 96 hrs by MTT assay; type: functional, cell-based; conditions: MDA-MB-231, 96 h; outline: as §1
[3] = tested on: MDA-MB-468; assay: Antiproliferative activity against human MDA-MB-468 cells assessed as cell viability incubated for 96 hrs by MTT assay; type: functional, cell-based; conditions: MDA-MB-468, 96 h; outline: as §1
[4] = Antiproliferative activity against tetracycline-treated human P493-6 cells expressing MYC assessed as inhibition of cell proliferation incubated for 96 hrs by cell titer glo assay; type: functional, cell-based; conditions: P493-6, 96 h
Outline: (§2)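 P493-6 cells (3000/well, RPMI) were seeded overnight at 37 °C, then given compounds at final 0.14–100 µM for 96 h. MYC-off cells were pretreated with 0.1 µg/mL tetracycline for 72 h. Read-out was CellTiter-Glo luminescence after equilibration to room temperature. IC50 was determined in high-MYC and MYC-off cells.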

[5] = Selectivity index, ratio of IC50 for antiproliferative activity against tetracycline-treated human P493-6 cells expressing MYC assessed as inhibition of cell proliferation to IC50 for antiproliferative activity against human P493-6 cells expressing MYC assessed as inhibition of cell proliferation; type: functional
Outline: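 MYC-off P493-6 cells obtained by 72 h pretreatment with 0.1 µg/mL tetracycline and compared with untreated MYC-high cells. Cells seeded at 3000 per 100 uL, held overnight at 37 °C, then treated at 0.14–100 uM final for 96 h. Viability read by CellTiter-Glo luminescence. IC50 values determined in both states and compared as a selectivity index.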

[6] = Antiproliferative activity against human P493-6 cells expressing MYC assessed as inhibition of cell proliferation incubated for 96 hrs by cell titer glo assay; type: functional, cell-based; conditions: P493-6, 96 h; outline: as §2
[7] = Induction of apoptosis in human P493-6 cells assessed as viable cells at 25 uM incubated for 24 hrs by Annexin V/PI staining based flow cytometry analysis (reference value: 90.8%); type: functional; conditions: read-out: Activity
[8] = Induction of apoptosis in human P493-6 cells assessed as necrotic cells at 25 uM incubated for 24 hrs by Annexin V/PI staining based flow cytometry analysis (reference value: 0.11 %); type: functional
[9] = Induction of apoptosis in human P493-6 cells assessed as late apoptotic cells at 25 uM incubated for 24 hrs by Annexin V/PI staining based flow cytometry analysis (reference value: 6.52 %); type: functional
[10] = Induction of apoptosis in human P493-6 cells assessed as early apoptotic cells at 25 uM incubated for 24 hrs by Annexin V/PI staining based flow cytometry analysis (reference value: 2.52 %); type: functional
[11] = target: T1, c-Myc/c-Max (Homo sapiens) (UniProt P01106+P61244); assay: Disruption of MYC-MAX interaction in human P493-6 cells assessed as reduction in myc level at 25 uM; type: cell-based
[12] = target: T1, c-Myc/c-Max (Homo sapiens); assay: Disruption of MYC-MAX interaction in human MDA-MB-468 cells assessed as reduction in myc level at 25 uM; type: cell-based
[13] = tested on: P493-6; assay: Antiproliferative activity against tetracycline-treated human P493-6 cells expressing MYC assessed as inhibition of cell proliferation at 25 uM incubated for 96 hrs by cell titer glo assay; type: functional, cell-based
Outline: (§3)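 P493-6 cells, either untreated (high MYC) or MYC-off after 0.1 µg/mL tetracycline for 72 h, were exposed to 25 µM for 96 h. Read-out was % survival by CellTiter-Glo luminescence. Mean ± SD, n = 6, unpaired t-test.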

[14] = tested on: P493-6; assay: Antiproliferative activity against human P493-6 cells expressing MYC assessed as inhibition of cell proliferation at 25 uM incubated for 96 hrs by cell titer glo assay; type: functional, cell-based; outline: as §3

T1 sequence (P01106 whole entry): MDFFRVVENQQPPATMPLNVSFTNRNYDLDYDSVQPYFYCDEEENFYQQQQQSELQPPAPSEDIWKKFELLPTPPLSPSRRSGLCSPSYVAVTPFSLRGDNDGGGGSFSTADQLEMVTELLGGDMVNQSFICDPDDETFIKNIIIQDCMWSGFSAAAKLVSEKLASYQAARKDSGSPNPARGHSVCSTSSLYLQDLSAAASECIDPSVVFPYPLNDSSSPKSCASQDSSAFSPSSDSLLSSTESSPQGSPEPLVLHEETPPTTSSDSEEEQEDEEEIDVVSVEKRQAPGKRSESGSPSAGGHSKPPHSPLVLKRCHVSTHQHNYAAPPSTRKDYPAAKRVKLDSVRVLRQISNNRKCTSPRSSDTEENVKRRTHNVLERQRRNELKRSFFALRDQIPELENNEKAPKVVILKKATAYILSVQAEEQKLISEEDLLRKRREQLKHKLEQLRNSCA
T1 sequence (P61244 2-160 partner limits assumed): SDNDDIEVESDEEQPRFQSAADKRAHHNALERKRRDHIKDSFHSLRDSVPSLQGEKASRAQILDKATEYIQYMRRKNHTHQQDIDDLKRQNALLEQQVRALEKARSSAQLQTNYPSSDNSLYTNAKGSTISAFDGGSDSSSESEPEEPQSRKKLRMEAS

## COc1ccc(-n2nc(-c3ccc(C)cc3)c3cc(C#N)c(=O)[nH]c32)cc1
[1]
  IC50: 9.3 µM
[2]
  IC50: 9.8 µM
[3]
  IC50: 7.9 µM
[4]
  IC50: 75.9 µM
[5]
  Ratio IC50: 1.5
[6]
  IC50: 51.2 µM

## COc1ccc(-c2nn(-c3ccccc3)c3[nH]c(=O)c(C#N)cc23)cc1
[1]
  IC50: 16.6 µM
[2]
  IC50: 38 µM
[3]
  IC50: 33.1 µM
[4]
  IC50: > 100 µM
[5]
  Ratio IC50: >4
[6]
  IC50: 20.9 µM

## Cc1ccc(-c2nn(-c3ccc(Cl)cc3)c3[nH]c(=O)c(C#N)cc23)cc1
[1]
  IC50: > 100 µM
[2]
  IC50: 58.9 µM
[3]
  IC50: 71.6 µM

## CCc1ccc(/C=C2/SC(=S)NC2=O)cc1
[7]
  viability at 25 µM: 89.3%
[2]
  IC50: 44.7 µM
[8]
  Activity: 0.062%
[9]
  Activity: 8.06%
[3]
  IC50: 39.8 µM
[4]
  IC50: 59.5 µM
[5]
  Ratio IC50: 1.7
[10]
  Activity: 2.54%
[6]
  IC50: 35.1 µM

## N#Cc1cc2c(-c3ccc(F)cc3)nn(-c3ccc(F)cc3)c2[nH]c1=O
[1]
  IC50: 9.3 µM
[2]
  IC50: > 100 µM
[3]
  IC50: 79.4 µM
[4]
  IC50: > 100 µM
[6]
  IC50: > 100 µM

## Cc1ccc(-c2nn(-c3ccccc3)c3[nH]c(=O)c(C#N)cc23)cc1
[1]
  IC50: 20.4 µM
[2]
  IC50: 34.7 µM
[3]
  IC50: 32.4 µM
[4]
  IC50: 51.3 µM
[5]
  Ratio IC50: 2.4
[6]
  IC50: 21.1 µM

## N#Cc1cc2c(-c3ccc(Br)cc3)nn(-c3ccccc3)c2[nH]c1=O
[11]
  Activity: Active
[12]
  Activity: Active
[13]
  Activity: Active
[1]
  IC50: 12.2 µM
[2]
  IC50: 5.5 µM
[14]
  Activity: Active
[3]
  IC50: 13.2 µM
[4]
  IC50: 35.9 µM
[5]
  Ratio IC50: 2.3
[6]
  IC50: 15.6 µM
